Results: ChEMBL document CHEMBL4480403, “DDX3X Helicase Inhibitors as a New Strategy To Fight the West Nile Virus Infection” (J Med Chem, 2019)
pEC50, pIC50: −log10 of the molar value. The source made the active and inactive calls. The calls are words filed in the database; no cut-off is given here.

Key:
[1] = biological target: T1, ATP-dependent RNA helicase DDX3X (Homo sapiens, UniProt O00571); assay: Inhibition of full length His-tagged human DDX3X expressed in Escherichia coli assessed as reduction in DDX3X helicase activity using FAM-labeled double stranded RNA as substrate after 40 mins by FRET assay relative to control
Summary of the method: (§1)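 Recombinant His-tagged full-length DDX3X expressed in E. coli, Ni-NTA purified. Unwinding of FAM-labelled dsRNA, with capture strand at 100 nM, in Tris-HCl pH 8, 70 mM KCl, 2 mM MgCl2, 2 mM DTT, 2 mM ATP. Started with DDX3X, 37°C, 40 min, fluorescence read every 30 s. Initial slope gives unwinding rate; IC50 by nonlinear regression of triplicates.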

[2] = Apparent permeability of the compound by PAMPA; type: ADME
Summary of the method: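 PAMPA: 0.5 mM donor solution in pH 7.4 phosphate buffer, diluted from 1 mM DMSO stock. Filter coated with 1% phosphatidylcholine in dodecane; acceptor 50% DMSO in buffer. Incubated 5 h at room temperature with shaking. Donor and acceptor quantified by LC-UV at 280 nm and Papp calculated. Three plates on different days.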

[3] = (§2) Cytotoxicity against human HuH7 cells after 3 days by MTT assay; type: cell-based, Huh-7; conditions: human, HuH7 cells
Summary of the method: (§3)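 Huh7 cells (2.5 × 10^4 per well) adhered overnight. Confluent monolayers washed, then treated with compound (final 100–0.01 μM) or DMSO control for 3 days at 37°C. Viability by MTT, absorbance 570 nm, expressed relative to DMSO-treated cells.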

[4] = Metabolic stability in human liver microsomes at 50 uM after 60 mins in presence of NADPH-generating system by LC-UV-MS analysis; type: ADME, Microsome; conditions: read-out: Stability
Summary of the method: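 Compound at 50 μM final (DMSO ≤2%) incubated with human liver microsomes (0.2 mg/mL) and NADPH-generating system in 125 mM phosphate buffer pH 7.4, 37 °C, 60 min. Remaining compound measured by LC-ESI-MS in positive ion mode, with UV at 280 nm.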

West Nile virus [5] = assay: Antiviral activity against West Nile virus infected in human HuH7 cells incubated for 4 days by crystal violet staining based plaque reduction assay; type: functional, organism-based; conditions: Huh-7, 96 h
Summary of the method: (§4)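 Huh7 cells (2.5 × 10^5 per well, overnight) infected with lineage 2 WNV at MOI 0.1 for 1 h at 37°C, washed, then compound added in 10-fold dilutions (final 100–0.01 μM) with DMSO as virus control. Agarose overlay, 4 days at 37°C, methanol fixation, crystal violet staining. PFU relative to DMSO; IC50 by exponential fit at 50% PFU. Duplicates, repeated at least twice.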

[6] = biological target: T2, ATP-dependent RNA helicase DDX1 (Homo sapiens, UniProt Q92499); assay: Inhibition of human DDX1 helicase activity
T2 sequence (Q92499 whole entry): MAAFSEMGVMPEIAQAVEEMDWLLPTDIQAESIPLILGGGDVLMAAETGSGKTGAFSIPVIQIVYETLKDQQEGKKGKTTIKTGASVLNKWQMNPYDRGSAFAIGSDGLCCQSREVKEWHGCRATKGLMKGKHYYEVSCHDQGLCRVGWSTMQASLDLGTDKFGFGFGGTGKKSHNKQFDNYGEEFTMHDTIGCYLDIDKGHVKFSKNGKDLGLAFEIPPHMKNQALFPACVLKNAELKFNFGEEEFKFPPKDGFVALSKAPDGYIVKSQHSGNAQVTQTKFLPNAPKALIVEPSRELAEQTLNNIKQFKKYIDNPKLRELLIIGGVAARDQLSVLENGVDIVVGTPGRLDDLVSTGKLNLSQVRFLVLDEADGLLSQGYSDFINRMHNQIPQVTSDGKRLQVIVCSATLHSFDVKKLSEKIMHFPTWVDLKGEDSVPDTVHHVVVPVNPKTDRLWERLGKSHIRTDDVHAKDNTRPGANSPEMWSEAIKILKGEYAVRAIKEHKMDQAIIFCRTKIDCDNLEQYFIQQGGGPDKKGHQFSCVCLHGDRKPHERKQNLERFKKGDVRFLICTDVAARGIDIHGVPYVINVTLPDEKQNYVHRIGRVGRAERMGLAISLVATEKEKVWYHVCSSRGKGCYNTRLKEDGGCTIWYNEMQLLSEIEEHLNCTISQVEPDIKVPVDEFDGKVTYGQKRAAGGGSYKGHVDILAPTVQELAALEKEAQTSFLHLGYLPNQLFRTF

West Nile virus [7] = assay: Antiviral activity against West Nile virus; type: functional, organism-based; summary of the method: as §4
West Nile virus [8] = assay: Antiviral activity against West Nile virus infected in human HuH7 cells assessed as reduction in genomic RNA at 1 uM added at 3 hrs hrs post viral infection by PCR analysis; type: functional, organism-based
Summary of the method: (§5)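 Huh7 cells infected with WNV at MOI 0.1; compound at 1 µM added 1 h or 3 h after infection. Total RNA (200 ng) reverse-transcribed with strand-specific primers for genomic or complementary WNV RNA, then quantified by real-time PCR against plasmid standards. Detection limit 10 copies. Means with standard deviation.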

West Nile virus [9] = assay: Antiviral activity against West Nile virus infected in human HuH7 cells assessed as reduction in complementary RNA at 1 uM added at 1 hr post viral infection by PCR analysis; type: functional, organism-based; summary of the method: as §5
West Nile virus [10] = assay: Antiviral activity against West Nile virus infected in human HuH7 cells at 1 to 10 uM added before 2 hrs post infection by crystal violet staining based plaque reduction assay; type: functional, organism-based
Summary of the method: (§6)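 Huh7 cells infected with WNV at MOI 0.1; compound at 1 µM and 10 µM added at various times relative to infection. Read-out by viral plaque reduction assay. Means with standard deviation.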

Huh-7 = assay: as §2; type: cell-based; conditions: Homo sapiens, Huh-7, 72 h; summary of the method: as §3
West Nile virus [11] = assay: Antiviral activity against West Nile virus infected in human HuH7 cells assessed as reduction in capsid protein levels at 1 uM added at 3 hrs post infection by SDS-PAGE analysis; type: functional, organism-based
Summary of the method: (§7)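 Huh7 cells were infected with WNV at MOI 0.1, with compound at 1 µM added 1 h or 3 h after infection; a no-compound infected control was run alongside. Cell lysates were run on 10% SDS-PAGE and immunoblotted with anti-capsid polyclonal antibody, then peroxidase-conjugated anti-rabbit IgG.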

West Nile virus [12] = assay: Antiviral activity against West Nile virus infected in African green monkey Vero cells incubated for 4 days by crystal violet staining based plaque reduction assay; type: functional, organism-based; conditions: 96 h
Summary of the method: (§8)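 Cell monolayers at 80–90% confluence were infected with WNV lineage 2 strain at MOI 0.1 for 1 h at 37°C with 5% CO2, then washed. DMSO vehicle or compound (final 100, 10, 1, 0.1, 0.01 μM) was added in duplicate under a 0.5% agarose overlay. Ribavirin served as reference. After methanol fixation and 0.1% crystal violet staining, PFU were expressed relative to DMSO control. IC50 was interpolated at 50% PFU; experiments were repeated at least twice.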

Vero = assay: Cytotoxicity against African green monkey Vero cells after 3 days by MTT assay; type: cell-based; conditions: Chlorocebus sabaeus, 72 h
Summary of the method: (§9)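 Confluent monolayers were washed with PBS and treated in DMEM with DMSO alone (control) or compound at final 100, 10, 1, 0.1, 0.01 μM. Cells were incubated 3 days at 37°C, then given MTT with absorbance read at 570 nm. Cytotoxicity was taken as the OD ratio of treated to DMSO wells, and CC50 was the concentration killing 50% of uninfected cells.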

West Nile virus [13] = assay: Antiviral activity against West Nile virus infected in human HuH7 cells at 1 to 10 uM added after 3 hrs post infection by crystal violet staining based plaque reduction assay; type: functional, organism-based; summary of the method: as §6
West Nile virus [14] = assay: Antiviral activity against West Nile virus infected in human A549 cells incubated for 4 days by crystal violet staining based plaque reduction assay; type: functional, organism-based; conditions: A549, 96 h; summary of the method: as §8
West Nile virus [15] = assay: Antiviral activity against West Nile virus infected in human HuH7 cells assessed as reduction in capsid protein levels at 1 uM added at 1 hr post infection by SDS-PAGE analysis; type: functional, organism-based; summary of the method: as §7
West Nile virus [16] = assay: Antiviral activity against West Nile virus infected in human HuH7 cells assessed as reduction in genomic RNA at 1 uM added at 1 hr post viral infection by PCR analysis; type: functional, organism-based; summary of the method: as §5
A549 = assay: Cytotoxicity against human A549 cells after 3 days by MTT assay; type: cell-based; conditions: A549, 72 h; summary of the method: as §9
[17] = biological target: T1, ATP-dependent RNA helicase DDX3X; assay: Competitive inhibition of human full length His-tagged DDX3X helicase activity expressed in Escherichia coli using FAM-labeled double stranded RNA as substrate at 0.1 uM after 40 mins by fluorescence assay; summary of the method: as §1
[18] = biological target: T1, ATP-dependent RNA helicase DDX3X; assay: Competitive inhibition of full length His-tagged human DDX3X expressed in Escherichia coli assessed as reduction in DDX3X helicase activity using 0.1 uM FAM-labeled double stranded RNA as substrate after 40 mins by FRET assay relative to control; summary of the method: as §1
[19] = biological target: T1, ATP-dependent RNA helicase DDX3X; assay: Competitive inhibition of full length His-tagged human DDX3X expressed in Escherichia coli assessed as reduction in DDX3X helicase activity using 0.024 uM FAM-labeled double stranded RNA as substrate after 40 mins by FRET assay relative to control; summary of the method: as §1

T1 sequence (O00571 2-662 limits assumed): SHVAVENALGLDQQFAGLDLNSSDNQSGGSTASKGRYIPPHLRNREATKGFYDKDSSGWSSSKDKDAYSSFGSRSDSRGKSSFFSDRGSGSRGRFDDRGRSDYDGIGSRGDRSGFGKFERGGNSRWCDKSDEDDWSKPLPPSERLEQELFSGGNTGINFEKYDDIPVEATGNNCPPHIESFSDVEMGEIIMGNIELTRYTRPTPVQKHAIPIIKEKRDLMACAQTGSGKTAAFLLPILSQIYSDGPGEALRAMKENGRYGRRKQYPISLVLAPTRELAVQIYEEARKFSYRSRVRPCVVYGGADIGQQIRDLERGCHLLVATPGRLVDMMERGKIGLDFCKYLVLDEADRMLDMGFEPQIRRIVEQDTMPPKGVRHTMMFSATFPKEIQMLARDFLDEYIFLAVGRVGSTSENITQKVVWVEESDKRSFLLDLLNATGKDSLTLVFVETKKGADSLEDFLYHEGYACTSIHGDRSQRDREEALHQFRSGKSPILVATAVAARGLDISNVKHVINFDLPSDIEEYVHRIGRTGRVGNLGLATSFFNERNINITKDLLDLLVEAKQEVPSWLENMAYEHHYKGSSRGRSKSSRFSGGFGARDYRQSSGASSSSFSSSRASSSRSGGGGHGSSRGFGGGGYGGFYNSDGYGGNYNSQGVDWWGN

CCCCc1cn(-c2cccc(S(=O)(=O)Nc3ccc(OC)cc3)c2)nn1
inhibition [1]: 80%

CCOCc1cn(-c2cccc(S(=O)(=O)Nc3ccccc3C(F)(F)F)c2)nn1
Papp [2]: 0.71 ×10⁻⁶ cm/s
CC50 at 72 h [3]: > 200 µM
remaining at 1 h, 50 µM [4]: 97.1%
pEC50 (West Nile virus [5]): 4.18
inhibition [1]: 98%

CCCCc1cn(-c2ccc(NC(=O)Nc3ccccc3C)cc2)nn1
CC50 at 72 h [3]: > 200 µM
remaining at 1 h, 50 µM [4]: 99%
pEC50 (West Nile virus [5]): 5.06
inhibition [1]: 98%
pIC50 [6]: < 3.70

CCOCc1cn(-c2cccc(S(=O)(=O)Nc3cccc4cnccc34)c2)nn1
Papp [2]: 0.44 ×10⁻⁶ cm/s
CC50 at 72 h [3]: > 200 µM
remaining at 1 h, 50 µM [4]: 96%
pEC50 (West Nile virus [5]): 4.89
inhibition [1]: 98%

CCCCc1cn(-c2cccc(S(=O)(=O)Nc3ccccc3)c2)nn1
inhibition [1]: 31%

CCOC(=O)[C@@](C)(O)[C@@H]1C[C@@H](CO[Si](c2ccccc2)(c2ccccc2)C(C)(C)C)O[C@H]1n1cc(F)c(=O)[nH]c1=O
pEC50 (West Nile virus [7]): 4.57

CCCCc1cn(-c2cccc(S(=O)(=O)Nc3ccccc3F)c2)nn1
CC50 at 72 h [3]: > 200 µM
pEC50 (West Nile virus [5]): < 3.70
inhibition [1]: 24%

CCCCc1cn(-c2cccc(S(=O)(=O)Nc3ccccc3C(F)(F)F)c2)nn1
Activity (West Nile virus [8]): inactive
Activity (West Nile virus [9]): Active
Papp [2]: 0.21 ×10⁻⁶ cm/s
Activity (West Nile virus [10]): Active
pIC50 (Huh-7): < 3.70
Activity (West Nile virus [11]): inactive
pEC50 (West Nile virus [12]): 4.92
remaining at 1 h, 50 µM [4]: 99%
pEC50 (West Nile virus [5]): 4.64
pIC50 (Vero): < 3.70
Activity (West Nile virus [13]): inactive
pEC50 (West Nile virus [14]): 5.47
Activity (West Nile virus [15]): Active
Activity (West Nile virus [16]): Active
inhibition [1]: 98%
pIC50 (A549): 4.67
pIC50 [6]: < 3.70

CCCCc1cn(-c2cccc(S(=O)(=O)Nc3ccccc3O)c2)nn1
Papp [2]: 0.1 ×10⁻⁶ cm/s
ID50 [17]: 20 µM
CC50 at 72 h [3]: > 200 µM
remaining at 1 h, 50 µM [4]: 95.6%
pEC50 (West Nile virus [5]): 5.64
inhibition [1]: 83%
ID50 [18]: 2.2 µM
ID50 [19]: 0.3 µM

CCCCc1cn(-c2cccc(S(=O)(=O)Nc3ccccc3C)c2)nn1
CC50 at 72 h [3]: > 200 µM
pEC50 (West Nile virus [5]): 4.40
inhibition [1]: 59%

C[C@@]1(O)[C@H](O)[C@@H](CO)O[C@H]1n1ccc2c(N)ncnc21 [BETA-2'-C-METHYL-7-DEAZA-ADENOSINE]
pEC50 (West Nile virus [7]): 5.35

O=S(=O)(Nc1ccccc1C(F)(F)F)c1cccc(-n2cc(-c3ccccc3)nn2)c1
inhibition [1]: 41%
